Active and inactive are the calls of the source.
Experiments:
Mus musculus [1] = assay: Neuroprotective activity in SOD1 G93A mutant B6SJL mouse ALS model assessed as life extension at 20 mg/kg administered qd for 1 week relative to untreated control; format: functional
[2] = system: Superoxide dismutase [Cu-Zn] (Homo sapiens), P00441 [G94A]; assay: Inhibition of SOD1 G93A mutant aggregation-induced cytotoxicity in rat PC12 cells assessed as cell viability incubated for 24 hrs and measured 72 hrs post compound dose by cytotoxicity protection assay; format: cell-based; conditions: PC-12
Procedure, shortened: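 PC12 cells expressing G93A SOD1-YFP fusion seeded 15000 cells/well, grown 24 h before dosing. 12-point dose response, top 32 μM, twofold dilutions. After 24 h, MG132 added (100 nM final). Viability measured 48 h later with Calcein-AM (1 μM final, 20 min, room temperature) fluorescence. EC50 derived from dose-response.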

[3] = Half life in human microsomes at 5 uM incubated for 1 hr at 37 degC in presence of NADPH; format: ADME, Microsome; conditions: 1 h, 5 µM
Cerebral cortex neuron = assay: Cytoprotection in rat Primary cortical neurons incubated for 24 hrs and measured 72 hrs post compound dose by cytotoxicity protection assay; format: functional, cell-based
Procedure, shortened: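 Primary cortical neurons from E18 Sprague-Dawley or Fischer 344 rat brain, dissociated with papain (2 mg/mL, 30 min, 37 °C), plated on poly-D-lysine at 20,000 cells/well, cultured 5 days (~90% neurons). Six-point dose response from 100 μM top, roughly one-third dilutions; 24 h pre-incubation, then MG132 100 nM. Viability read 48 h later by Calcein-AM (1 μM, 20 min, RT) fluorescence. Active = viability ≥5 SD above MG132 controls.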

[4] = Plasma concentration in B6SJL mouse at 300 mg/kg after 3 hrs by mass spectrometry; format: ADME, organism-based; design: dose 300 mg/kg
Procedure, shortened: (§1)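 B6SJL mice were given a single 300 mg/kg intraperitoneal bolus. Blood and brain were collected at 0, 1, 3, 6, 12 and 24 h, flash-frozen in liquid nitrogen and stored at -80 °C. Samples were analyzed by mass spectrometry with ESI ionization in MRM mode.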

[5] = Plasma concentration in B6SJL mouse at 300 mg/kg after 6 hrs by mass spectrometry; format: ADME, organism-based; design: dose 300 mg/kg
Procedure, shortened: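 Single 300 mg/kg bolus i.p. injection in B6SJL mice; blood and brain collected at 0, 1, 3, 6, 12 and 24 h, flash frozen in liquid nitrogen and stored at -80 °C. Samples analysed by mass spectrometry with ESI ionization in MRM mode.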

[6] = Plasma concentration in B6SJL mouse at 300 mg/kg after 12 hrs by mass spectrometry; format: ADME, organism-based; design: dose 300 mg/kg; procedure, shortened: as §1
[7] = AUClast in Sprague-Dawley rat at 1 mg/kg, iv; format: ADME, organism-based; design: dose 1 mg/kg, route intravenous, time 0 - last; conditions: plasma
Procedure, shortened: (§2)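 Sprague-Dawley rats given a single 1 mg/kg bolus, intravenous or oral. Plasma PK parameters (AUC, dose-normalised AUC, half-life, clearance, Vss, Cmax, Tmax, oral bioavailability) derived from plasma levels.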

[8] = AUClast in Sprague-Dawley rat at 1 mg/kg, po; format: ADME, organism-based; design: dose 1 mg/kg, route oral, time 0 - last; conditions: plasma; procedure, shortened: as §2
[9] = Half life in Sprague-Dawley rat at 1 mg/kg, po; format: ADME, organism-based; design: dose 1 mg/kg, route oral; conditions: in vivo; procedure, shortened: as §2
hERG [10] = molecular target: T1, hERG (Homo sapiens, UniProt Q12809); assay: Inhibition of human ERG expressed in human HEK293 cells at 10 uM by patch clamp assay; format: cell-based; conditions: HEK293 cells that express hERG
Procedure, shortened: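 Cloned hERG potassium channels expressed in HEK293 cells. FASTPatch patch-clamp screen with test compound at 10 μM, two experiments. E-4031 used as positive control. Solubility at test concentration checked by TurboSol; value given as mean % hERG antagonism.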

Cytochrome P450 2C9 = Cytochrome P450 2C9 (Homo sapiens, UniProt P11712); assay: Inhibition of CYP2C9; format: ADME
Procedure, shortened: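 Reversible inhibition of CYP isozymes in human liver microsomes, each isozyme with a single probe substrate. CYP3A4 tested with both testosterone and midazolam. IC50 determined.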

[11] = molecular target: Adenosine receptor A3 (Homo sapiens) (UniProt P0DMS8); assay: Inhibition of human adenosine A3 receptor at 10 uM by radioligand displacement assay
Procedure, shortened: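 Single concentration of 10 μM, tested in duplicate in a contract panel of 68 in vitro enzyme and receptor binding assays covering common adverse CNS, cardiovascular, pulmonary and genotoxic targets.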

[12] = molecular target: Alpha-1D adrenergic receptor (Homo sapiens) (UniProt P25100); assay: Inhibition of human adrenergic alpha1D receptor at 10 uM by radioligand displacement assay
Procedure, shortened: (§3)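 LeadProfilingScreen panel of 68 in vitro enzyme and receptor assays. Compound tested at 10 μM in duplicate.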

[13] = molecular target: Beta-1 adrenergic receptor (Homo sapiens) (UniProt P08588); assay: Inhibition of human beta1 adrenergic receptor at 10 uM by radioligand displacement assay; procedure, shortened: as §3
[14] = molecular target: Androgen receptor (Rattus norvegicus) (UniProt P15207); assay: Inhibition of rat testosterone receptor at 10 uM by radioligand displacement assay
Procedure, shortened: (§4)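 Single concentration of 10 μM, tested in duplicate as part of a contracted panel of 68 in vitro enzyme and receptor assays. The panel covers common adverse CNS, cardiovascular, pulmonary and genotoxic targets.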

[15] = molecular target: B2 bradykinin receptor (Homo sapiens) (UniProt P30411); assay: Inhibition of human bradykinin B2 receptor at 10 uM by radioligand displacement assay; procedure, shortened: as §3
[16] = molecular target: L-type calcium channel, dihydropyridine site (Rattus norvegicus, UniProt P22002+P27732+Q02485); assay: Inhibition of rat calcium channel L-type, dihydropyridine site at 10 uM by radioligand displacement assay; procedure, shortened: as §4
[17] = molecular target: L-type calcium channel, benzothiazepine site (Rattus norvegicus, UniProt P22002+P27732+Q02485); assay: Inhibition of rat calcium channel L-type, benzothiazepine site at 10 uM by radioligand displacement assay; procedure, shortened: as §4
Rattus norvegicus [18] = species on record: Rattus norvegicus; assay: Inhibition of rat N-type calcium channel at 10 uM by radioligand displacement assay; procedure, shortened: as §4
[19] = molecular target: Epidermal growth factor receptor (Homo sapiens) (UniProt P00533); assay: Inhibition of human epidermal growth factor receptor at 10 uM by radioligand displacement assay; procedure, shortened: as §4
[20] = molecular target: Histamine H2 receptor (Homo sapiens) (UniProt P25021); assay: Inhibition of human histamine H2 receptor at 10 uM by radioligand displacement assay; procedure, shortened: as §4
Rattus norvegicus [21] = species on record: Rattus norvegicus; assay: Inhibition of rat imidazoline I2 receptor at 10 uM by radioligand displacement assay; procedure, shortened: as §4
Homo sapiens = species on record: Homo sapiens; assay: Inhibition of human nicotinic acetylcholine receptor at 10 uM by radioligand displacement assay; procedure, shortened: as §4
hERG [22] = molecular target: T1, hERG; assay: Inhibition of human ERG at 10 uM by radioligand displacement assay; procedure, shortened: as §3
[23] = molecular target: Substance-P receptor (Homo sapiens) (UniProt P25103); assay: Inhibition of human tachykinin NK1 receptor at 10 uM by radioligand displacement assay; procedure, shortened: as §4
Mus musculus [24] = assay: Neuroprotective activity in SOD1 G93A mutant B6SJL mouse ALS model assessed as life extension at 1 mg/kg administered qd for 1 week (reference value: 125.7 +/- 4.9 days); format: functional
Mus musculus [25] = assay: Neuroprotective activity in SOD1 G93A mutant B6SJL mouse ALS model assessed as life extension at 20 mg/kg administered qd for 1 week (reference value: 125.7 +/- 4.9 days); format: functional
[26] = system: Superoxide dismutase [Cu-Zn] (Homo sapiens), P00441 [G94A]; assay: Inhibition of SOD1 G93A mutant aggregation-induced cytotoxicity in human SH-SY5Y cells by cytotoxicity protection assay; format: cell-based
[27] = system: Superoxide dismutase [Cu-Zn] (Homo sapiens), P00441 [G94A]; assay: Inhibition of SOD1 G93A mutant aggregation-induced cytotoxicity in human HeLa cells by cytotoxicity protection assay; format: cell-based

Chain of Superoxide dismutase [Cu-Zn] (Homo sapiens), P00441 [G94A] (P00441 whole entry G94A, the tested form may be a part): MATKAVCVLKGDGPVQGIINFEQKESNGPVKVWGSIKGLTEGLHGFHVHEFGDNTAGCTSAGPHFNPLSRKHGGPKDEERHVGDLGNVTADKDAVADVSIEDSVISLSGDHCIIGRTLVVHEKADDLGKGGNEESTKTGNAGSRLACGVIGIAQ
T1 sequence (Q12809 whole entry): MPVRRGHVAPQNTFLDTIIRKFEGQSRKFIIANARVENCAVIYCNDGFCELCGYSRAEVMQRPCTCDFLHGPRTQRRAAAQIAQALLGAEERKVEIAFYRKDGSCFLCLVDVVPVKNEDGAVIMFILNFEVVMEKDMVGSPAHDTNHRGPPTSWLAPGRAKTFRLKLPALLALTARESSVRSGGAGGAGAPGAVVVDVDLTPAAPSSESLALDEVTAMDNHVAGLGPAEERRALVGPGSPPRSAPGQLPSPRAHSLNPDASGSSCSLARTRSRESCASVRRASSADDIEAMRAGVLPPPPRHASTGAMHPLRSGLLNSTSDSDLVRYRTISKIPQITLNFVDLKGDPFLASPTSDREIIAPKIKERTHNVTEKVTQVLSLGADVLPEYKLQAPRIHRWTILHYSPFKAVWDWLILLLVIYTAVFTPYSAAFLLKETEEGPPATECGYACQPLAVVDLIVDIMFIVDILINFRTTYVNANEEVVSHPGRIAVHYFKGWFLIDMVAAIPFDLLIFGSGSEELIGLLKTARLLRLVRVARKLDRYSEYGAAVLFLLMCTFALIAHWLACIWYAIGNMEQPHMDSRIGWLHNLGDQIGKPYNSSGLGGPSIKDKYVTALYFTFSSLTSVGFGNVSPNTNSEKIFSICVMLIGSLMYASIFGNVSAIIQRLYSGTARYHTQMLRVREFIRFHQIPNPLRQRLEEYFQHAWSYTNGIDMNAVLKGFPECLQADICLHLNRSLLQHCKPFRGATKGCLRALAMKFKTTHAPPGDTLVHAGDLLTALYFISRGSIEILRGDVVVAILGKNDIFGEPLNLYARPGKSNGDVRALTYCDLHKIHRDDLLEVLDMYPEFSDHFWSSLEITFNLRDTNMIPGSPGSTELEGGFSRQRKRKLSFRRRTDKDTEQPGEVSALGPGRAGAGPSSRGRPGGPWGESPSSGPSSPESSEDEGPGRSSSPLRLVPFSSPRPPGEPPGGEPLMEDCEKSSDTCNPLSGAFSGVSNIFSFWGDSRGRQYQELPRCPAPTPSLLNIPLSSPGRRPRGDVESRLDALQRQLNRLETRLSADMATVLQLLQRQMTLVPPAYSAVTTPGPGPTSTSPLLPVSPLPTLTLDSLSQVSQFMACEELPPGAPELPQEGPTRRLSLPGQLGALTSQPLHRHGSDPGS
Chain of Histamine H2 receptor (Homo sapiens) (P25021 whole entry): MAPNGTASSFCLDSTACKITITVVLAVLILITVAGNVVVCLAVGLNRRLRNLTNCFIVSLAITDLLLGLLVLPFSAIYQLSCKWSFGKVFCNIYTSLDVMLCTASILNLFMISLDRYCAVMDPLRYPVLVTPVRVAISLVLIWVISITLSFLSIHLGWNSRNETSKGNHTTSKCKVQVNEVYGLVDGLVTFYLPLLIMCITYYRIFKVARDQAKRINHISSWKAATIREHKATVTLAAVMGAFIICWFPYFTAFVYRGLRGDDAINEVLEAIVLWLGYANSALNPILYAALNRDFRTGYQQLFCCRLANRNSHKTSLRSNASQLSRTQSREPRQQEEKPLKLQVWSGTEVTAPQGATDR
Chain of Epidermal growth factor receptor (Homo sapiens) (P00533 whole entry): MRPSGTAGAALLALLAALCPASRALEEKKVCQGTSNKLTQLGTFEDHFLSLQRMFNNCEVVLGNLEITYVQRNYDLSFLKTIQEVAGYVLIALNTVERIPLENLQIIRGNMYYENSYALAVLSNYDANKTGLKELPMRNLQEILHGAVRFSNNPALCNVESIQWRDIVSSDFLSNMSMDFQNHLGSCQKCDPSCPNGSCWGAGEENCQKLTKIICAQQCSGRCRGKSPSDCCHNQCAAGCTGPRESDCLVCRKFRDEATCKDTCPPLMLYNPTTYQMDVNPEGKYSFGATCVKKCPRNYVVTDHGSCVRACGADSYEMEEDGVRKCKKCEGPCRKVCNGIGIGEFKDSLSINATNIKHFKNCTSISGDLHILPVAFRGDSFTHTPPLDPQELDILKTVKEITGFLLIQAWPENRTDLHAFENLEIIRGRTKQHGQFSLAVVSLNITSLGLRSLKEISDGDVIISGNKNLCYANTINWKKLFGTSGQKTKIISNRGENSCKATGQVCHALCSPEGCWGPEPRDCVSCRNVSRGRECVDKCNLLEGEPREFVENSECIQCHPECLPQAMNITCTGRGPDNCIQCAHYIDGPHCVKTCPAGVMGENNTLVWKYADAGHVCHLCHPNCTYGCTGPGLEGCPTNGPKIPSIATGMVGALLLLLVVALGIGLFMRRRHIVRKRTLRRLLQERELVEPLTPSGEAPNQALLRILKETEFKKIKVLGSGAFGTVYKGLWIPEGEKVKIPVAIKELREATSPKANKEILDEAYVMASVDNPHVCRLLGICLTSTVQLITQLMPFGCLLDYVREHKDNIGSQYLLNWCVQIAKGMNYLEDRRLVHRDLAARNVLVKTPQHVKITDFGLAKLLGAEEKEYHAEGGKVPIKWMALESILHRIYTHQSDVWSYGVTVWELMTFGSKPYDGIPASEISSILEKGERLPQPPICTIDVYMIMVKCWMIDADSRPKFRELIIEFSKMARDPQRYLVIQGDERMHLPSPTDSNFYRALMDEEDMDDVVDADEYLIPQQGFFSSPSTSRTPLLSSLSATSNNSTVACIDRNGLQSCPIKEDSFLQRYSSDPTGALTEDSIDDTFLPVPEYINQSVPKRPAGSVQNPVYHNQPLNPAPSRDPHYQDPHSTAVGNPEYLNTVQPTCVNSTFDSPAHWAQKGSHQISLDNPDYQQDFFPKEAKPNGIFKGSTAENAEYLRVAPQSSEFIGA
Chain of Substance-P receptor (Homo sapiens) (P25103 whole entry): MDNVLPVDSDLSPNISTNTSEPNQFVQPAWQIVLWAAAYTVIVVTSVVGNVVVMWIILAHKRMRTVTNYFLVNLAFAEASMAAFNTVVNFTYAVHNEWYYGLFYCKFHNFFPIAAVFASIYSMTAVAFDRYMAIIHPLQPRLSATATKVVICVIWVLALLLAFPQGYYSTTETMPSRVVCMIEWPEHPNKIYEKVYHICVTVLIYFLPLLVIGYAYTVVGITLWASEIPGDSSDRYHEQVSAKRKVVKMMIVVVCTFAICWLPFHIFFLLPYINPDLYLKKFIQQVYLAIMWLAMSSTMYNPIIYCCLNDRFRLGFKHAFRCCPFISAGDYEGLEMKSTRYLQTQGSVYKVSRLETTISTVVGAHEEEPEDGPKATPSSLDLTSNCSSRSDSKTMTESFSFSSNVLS
Chain of Beta-1 adrenergic receptor (Homo sapiens) (P08588 whole entry, looked up): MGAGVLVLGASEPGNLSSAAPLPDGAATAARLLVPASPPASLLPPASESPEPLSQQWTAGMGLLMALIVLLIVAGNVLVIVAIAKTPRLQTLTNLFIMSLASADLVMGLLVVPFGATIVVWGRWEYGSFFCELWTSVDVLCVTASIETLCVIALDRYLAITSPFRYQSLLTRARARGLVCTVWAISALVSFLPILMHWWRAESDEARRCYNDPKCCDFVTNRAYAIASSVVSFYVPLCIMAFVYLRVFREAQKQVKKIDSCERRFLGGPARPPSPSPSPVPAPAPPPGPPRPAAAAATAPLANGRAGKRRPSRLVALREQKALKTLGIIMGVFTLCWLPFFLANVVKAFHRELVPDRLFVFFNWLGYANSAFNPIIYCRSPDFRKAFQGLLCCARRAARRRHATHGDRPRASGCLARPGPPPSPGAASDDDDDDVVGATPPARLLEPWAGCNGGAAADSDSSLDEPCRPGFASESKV
Chain of Androgen receptor (Rattus norvegicus) (P15207 whole entry S389L): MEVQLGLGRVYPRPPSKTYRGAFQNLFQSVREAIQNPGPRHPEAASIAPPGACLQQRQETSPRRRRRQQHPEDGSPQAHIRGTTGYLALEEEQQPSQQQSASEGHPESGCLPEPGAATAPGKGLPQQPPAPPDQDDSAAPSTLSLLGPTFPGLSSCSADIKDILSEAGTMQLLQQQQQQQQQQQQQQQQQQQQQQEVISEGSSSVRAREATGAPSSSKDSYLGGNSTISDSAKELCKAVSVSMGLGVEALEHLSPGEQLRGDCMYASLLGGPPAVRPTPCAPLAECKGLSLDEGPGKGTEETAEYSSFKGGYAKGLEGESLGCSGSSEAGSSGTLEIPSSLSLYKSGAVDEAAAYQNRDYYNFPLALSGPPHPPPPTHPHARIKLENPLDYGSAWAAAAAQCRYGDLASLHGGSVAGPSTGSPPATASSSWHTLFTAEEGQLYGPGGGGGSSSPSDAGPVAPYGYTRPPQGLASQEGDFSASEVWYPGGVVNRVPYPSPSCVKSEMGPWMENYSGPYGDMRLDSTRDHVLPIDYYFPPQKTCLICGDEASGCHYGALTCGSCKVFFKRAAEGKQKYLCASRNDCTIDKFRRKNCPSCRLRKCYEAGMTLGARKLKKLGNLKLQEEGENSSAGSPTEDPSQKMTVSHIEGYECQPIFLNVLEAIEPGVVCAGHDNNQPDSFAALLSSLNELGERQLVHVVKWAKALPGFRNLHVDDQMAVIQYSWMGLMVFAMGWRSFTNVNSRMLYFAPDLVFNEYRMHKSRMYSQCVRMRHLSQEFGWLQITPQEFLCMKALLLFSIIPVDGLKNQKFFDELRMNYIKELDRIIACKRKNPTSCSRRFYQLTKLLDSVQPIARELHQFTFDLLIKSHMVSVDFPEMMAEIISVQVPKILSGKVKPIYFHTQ
Chain of Adenosine receptor A3 (Homo sapiens) (P0DMS8 whole entry): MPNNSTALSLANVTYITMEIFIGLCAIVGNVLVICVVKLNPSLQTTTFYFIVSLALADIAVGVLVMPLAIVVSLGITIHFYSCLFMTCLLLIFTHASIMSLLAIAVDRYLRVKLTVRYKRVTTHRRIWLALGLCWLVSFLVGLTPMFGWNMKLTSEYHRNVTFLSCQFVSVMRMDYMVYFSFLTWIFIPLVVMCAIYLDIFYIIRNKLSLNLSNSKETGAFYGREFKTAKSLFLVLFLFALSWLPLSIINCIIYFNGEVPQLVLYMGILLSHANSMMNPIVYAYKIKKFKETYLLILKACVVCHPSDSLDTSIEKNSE

With `O=c1cc(COc2cc(Cl)cc(Cl)c2)[nH][nH]1` the Activity (Mus musculus [1]) was 13.3%, the Activity [2] was 100% and the t1/2 [3] was 1.55 h. For the same molecule, the Activity (Cerebral cortex neuron) was “Active”, the concentration at 3 h [4] was 342 µM and the concentration at 6 h [5] was 347 µM. It also gave a concentration at 12 h [6] of 248 µM, an AUC(0-t) [7] of 179 ng·h/mL and an AUC(0-t) [8] of 42 ng·h/mL. For the same molecule, the half-life [9] was 3.6 h, the inhibition at 10 µM (hERG [10]) was 0.6% and the IC50 (Cytochrome P450 2C9) was > 50 µM. It also gave an inhibition [11] of 6%, an inhibition [12] of 3% and an inhibition [13] of 1%. The inhibition [14] was 3%, the inhibition [15] was -10% and the inhibition at 10 µM [16] was -5%. For the same molecule, the inhibition at 10 µM [17] was -2%, the inhibition (Rattus norvegicus [18]) was 3% and the inhibition [19] was 5%. The inhibition [20] was 3%, the inhibition (Rattus norvegicus [21]) was 12% and the inhibition (Homo sapiens) was 7%. It also gave an inhibition at 10 µM (hERG [22]) of -7%, an inhibition [23] of 3% and a Survival (Mus musculus [24]) of 129.2 days. The Survival (Mus musculus [25]) was 142.5 days, the inhibition [26] was “Active” and the inhibition [27] was “Active”.
